{"source": "ChEMBL document CHEMBL1795240", "about": "“Synthesis and anti-Trypanosoma cruzi activity of β-lapachone analogues” (Eur J Med Chem, 2011)"}
{"test_system": "Trypanosoma cruzi", "assay": "Ratio of Benzidazole IC50 to compound IC50 for bloodstream trypomastigote form of Trypanosoma cruzi Y", "assay_type": "functional", "conditions": "not given"}
{"smiles": "Cc1ccc(C2CCC3=C(O2)c2ccccc2C(=O)C3=O)cc1", "note": "(centres undefined)", "Ratio IC50": 2}
{"smiles": "O=C1C(=O)c2ccccc2C2=C1C[C@@H]1CC=C[C@@H]1O2", "Ratio IC50": 2}
{"smiles": "O=C1C(=O)c2ccccc2C2=C1CCC(c1ccccc1)O2", "note": "(centres undefined)", "Ratio IC50": 2}
{"test_system": "Trypanosoma cruzi", "assay": "(§1) Antitrypanosomal activity against bloodstream trypomastigote form of Trypanosoma cruzi Y isolated from albino mouse blood after 24 hrs", "assay_type": "functional, organism-based", "conditions": "not given", "procedure,_shortened": "(§2)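 Y-strain bloodstream trypomastigotes taken from infected albino mice at peak parasitaemia, isolated by differential centrifugation, and resuspended at 10^7 cells/mL in DMEM with 10% mouse blood. Compounds were added from DMSO stocks, with final DMSO never above 0.1%.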", "units": {"IC50": "µM"}}
{"smiles": "CC1(c2ccccc2)CCC2=C(O1)c1ccccc1C(=O)C2=O", "note": "(centres undefined)", "IC50": 123}
{"smiles": "O=C1C(=O)c2ccccc2C2=C1CCC(c1ccc(Cl)cc1)O2", "note": "(centres undefined)", "IC50": 20.2}
{"smiles": "Cc1ccc(C2CCC3=C(O2)c2ccccc2C(=O)C3=O)cc1", "note": "(centres undefined)", "IC50": 51.4}
{"smiles": "COc1ccc(C2CCC3=C(O2)c2ccccc2C(=O)C3=O)cc1", "note": "(centres undefined)", "IC50": 121}
{"smiles": "O=C1C(=O)c2ccccc2C2=C1CCC(c1ccc(F)cc1)O2", "note": "(centres undefined)", "IC50": 97.6}
{"smiles": "CCOc1ccc(C2CCC3=C(O2)c2ccccc2C(=O)C3=O)cc1", "note": "(centres undefined)", "IC50": 132}
{"smiles": "Cc1ccc(C2CCC3=C(O2)c2ccccc2C(=O)C3=O)c(C)c1", "note": "(centres undefined)", "IC50": 688}
{"smiles": "Cc1ccc(C2CC(c3ccc([N+](=O)[O-])cc3)C3=C(O2)c2ccccc2C(=O)C3=O)cc1", "note": "(centres undefined)", "IC50": "> 4000"}
{"smiles": "Cc1ccc(C2CC(c3ccccc3)C3=C(O2)c2ccccc2C(=O)C3=O)cc1", "note": "(centres undefined)", "IC50": 849}
{"smiles": "Cc1ccc(C2CC(c3cccs3)C3=C(O2)c2ccccc2C(=O)C3=O)cc1", "note": "(centres undefined)", "IC50": 1860}
{"smiles": "O=C1C(=O)c2ccccc2C2=C1C[C@@H]1CC=C[C@@H]1O2", "IC50": 62.6}
{"smiles": "O=C1C(=O)c2ccccc2C2=C1C[C@@H]1CCC=C[C@@H]1O2", "IC50": 161}
{"smiles": "O=C1C(=O)c2ccccc2C2=C1C[C@@H]1CCCO[C@@H]1O2", "IC50": 35.4}
{"smiles": "CCOC1CC[C@H]2CC3=C(O[C@H]2O1)c1ccccc1C(=O)C3=O", "note": "(some centres undefined)", "IC50": 331}
{"smiles": "COC1CC[C@H]2CC3=C(O[C@H]2O1)c1ccccc1C(=O)C3=O", "note": "(some centres undefined)", "IC50": 880}
{"smiles": "CC1(C)CCc2c(c3ccccc3c3nc(-c4ccc5c(c4)OCO5)oc23)O1", "IC50": 25}
{"smiles": "CC1(C)CCc2c(c3ccccc3c3nc(-c4c[nH]c5ccccc45)[nH]c23)O1", "IC50": 20}
{"smiles": "CC1(C)CCC2=C(O1)c1ccccc1C1(CO1)C2=O", "note": "(centres undefined)", "IC50": 1.3}
{"smiles": "CC1(C)OC2=C(C(=O)C(=O)c3ccccc32)C1Nc1ccccc1", "note": "(centres undefined)", "IC50": 86.3}
{"smiles": "O=C1C(=O)c2ccccc2C2=C1CCC(c1ccccc1)O2", "note": "(centres undefined)", "IC50": 56}
{"test_system": "Trypanosoma cruzi", "assay": "as §1", "assay_type": "functional, organism-based", "conditions": "read-out: ED50 (the source's name)", "procedure,_shortened": "as §2", "units": {"EC50": "µM"}}
{"smiles": "CC1(C)CCc2c(c3ccccc3c3nc4cc(Nc5ccccc5)/c(=N/c5ccccc5)cc-4n(-c4ccccc4)c23)O1", "EC50": 61.3}
